pIC50: −log10 of the molar value. One block for each molecule: values may come before it.
Assays:
[1] = Drug uptake in human A549 cells at 1 uM incubated for 1 hr followed by compound washout and measured after 8 hrs by LC-MS analysis; format: ADME, cell-based; details: a549, 1 h
Outline: (§1)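 A549 cells plated at 1,000,000 per 25 cm2 dish, dosed after 24 h at 1 µM final (0.1% DMSO), 1 h at 37 °C. Harvested at once or 8 h after three washes with fresh medium. Ethanol extraction, LC-MS quantitation as pmol/mg protein (Bradford), converted to µM using 4 µL cell volume per mg protein. Mean ± SD, three experiments.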

[2] = Drug uptake in human A549 cells at 1 uM after 1 hr by LC-MS analysis; format: ADME, cell-based; details: a549, 1 h; outline: as §1
NCI-H1975 = assay: cells; format: functional, cell-based; details: Homo sapiens, NCI-H1975, 72 h
[3] = test system: Epidermal growth factor receptor (Homo sapiens), P00533 [L858R,T790M]; details: NCI-H1975, at 0.1 µM
[4] = Cysteine reactivity in pH 10 CAPS buffer assessed as half life for cysteine-compound adduct formation at 10 uM after 24 hrs in presence of 100 molar excess cysteine by LC-MS analysis
Outline: (§2)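 Compound at 10 µM added to freshly prepared 1 mM cysteine (1:100) in 50 mM CAPS pH 10, ionic strength 0.15 M with KCl; 37 °C; Cys-conjugate measured after 24 h by LC-MS in MRM mode. Half-life from LC-MS; conjugate peak area scaled to the 2-chloroacetamide conjugate set at 10,000.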

[5] = molecular target: T1, Epidermal growth factor receptor (Homo sapiens, UniProt P00533); details: A549, at 1 µM
[6] = molecular target: T1, Epidermal growth factor receptor; details: A549, at 1 µM; remark: listed apart in the source
[7] = test system: Epidermal growth factor receptor (Homo sapiens), P00533 [L858R,T790M]; details: NCI-H1975, at 1 µM
A549 = assay: Ratio of drug uptake in human A549 cells at 1 uM measured after 1 hr to drug uptake in human A549 cells at 1 uM incubated for 1 hr followed by compound washout and measured after 8 hrs; format: ADME, cell-based; details: a549, 1 µM; outline: as §1
[8] = molecular target: T1, Epidermal growth factor receptor; assay: Inhibition of wild type EGFR autophosphorylation in human A549 cells by Western blot analysis; format: cell-based
[9] = molecular target: T1, Epidermal growth factor receptor
[10] = Cysteine reactivity in pH 10 CAPS buffer assessed as peak area for cysteine-compound adduct formation at 10 uM after 24 hrs in presence of 100 molar excess cysteine by LC-MS analysis relative to 2-chloro-N-(4-((3-chloro-4-fluorophenyl)amino)-7-ethoxyquinazolin-6-yl)acetamide; outline: as §2

Epidermal growth factor receptor (Homo sapiens), P00533 [L858R,T790M], sequence (P00533 whole entry T790M/L858R, looked up): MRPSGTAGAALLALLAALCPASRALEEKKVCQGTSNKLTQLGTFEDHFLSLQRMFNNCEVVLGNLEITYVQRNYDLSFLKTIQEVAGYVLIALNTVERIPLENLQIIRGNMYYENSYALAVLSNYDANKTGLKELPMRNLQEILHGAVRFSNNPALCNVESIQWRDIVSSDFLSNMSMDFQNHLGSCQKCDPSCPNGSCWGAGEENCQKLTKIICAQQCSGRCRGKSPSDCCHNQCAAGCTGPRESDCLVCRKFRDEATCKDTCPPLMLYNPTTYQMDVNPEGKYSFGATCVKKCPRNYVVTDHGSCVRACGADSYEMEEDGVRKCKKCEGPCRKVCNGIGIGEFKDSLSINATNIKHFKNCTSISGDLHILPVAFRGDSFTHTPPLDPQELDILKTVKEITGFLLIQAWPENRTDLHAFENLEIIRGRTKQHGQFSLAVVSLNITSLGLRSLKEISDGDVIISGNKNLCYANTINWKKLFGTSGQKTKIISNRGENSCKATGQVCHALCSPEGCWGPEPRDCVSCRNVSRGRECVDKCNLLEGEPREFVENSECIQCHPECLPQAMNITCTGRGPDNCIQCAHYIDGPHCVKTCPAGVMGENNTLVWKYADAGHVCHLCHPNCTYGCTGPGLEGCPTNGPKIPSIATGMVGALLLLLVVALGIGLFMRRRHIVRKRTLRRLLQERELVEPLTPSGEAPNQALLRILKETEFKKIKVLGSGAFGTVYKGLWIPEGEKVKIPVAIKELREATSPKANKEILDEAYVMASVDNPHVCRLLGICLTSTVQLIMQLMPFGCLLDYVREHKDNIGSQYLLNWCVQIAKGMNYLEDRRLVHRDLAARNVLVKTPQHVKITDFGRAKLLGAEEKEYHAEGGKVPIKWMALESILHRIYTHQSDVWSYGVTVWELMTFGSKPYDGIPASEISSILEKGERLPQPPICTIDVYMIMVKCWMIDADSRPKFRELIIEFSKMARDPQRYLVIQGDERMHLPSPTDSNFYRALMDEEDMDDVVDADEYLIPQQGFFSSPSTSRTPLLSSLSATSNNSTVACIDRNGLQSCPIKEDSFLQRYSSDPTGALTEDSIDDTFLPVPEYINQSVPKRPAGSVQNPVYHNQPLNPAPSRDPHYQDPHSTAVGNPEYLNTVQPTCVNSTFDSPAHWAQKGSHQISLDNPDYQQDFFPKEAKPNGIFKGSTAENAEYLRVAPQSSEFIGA
T1 sequence (P00533 whole entry): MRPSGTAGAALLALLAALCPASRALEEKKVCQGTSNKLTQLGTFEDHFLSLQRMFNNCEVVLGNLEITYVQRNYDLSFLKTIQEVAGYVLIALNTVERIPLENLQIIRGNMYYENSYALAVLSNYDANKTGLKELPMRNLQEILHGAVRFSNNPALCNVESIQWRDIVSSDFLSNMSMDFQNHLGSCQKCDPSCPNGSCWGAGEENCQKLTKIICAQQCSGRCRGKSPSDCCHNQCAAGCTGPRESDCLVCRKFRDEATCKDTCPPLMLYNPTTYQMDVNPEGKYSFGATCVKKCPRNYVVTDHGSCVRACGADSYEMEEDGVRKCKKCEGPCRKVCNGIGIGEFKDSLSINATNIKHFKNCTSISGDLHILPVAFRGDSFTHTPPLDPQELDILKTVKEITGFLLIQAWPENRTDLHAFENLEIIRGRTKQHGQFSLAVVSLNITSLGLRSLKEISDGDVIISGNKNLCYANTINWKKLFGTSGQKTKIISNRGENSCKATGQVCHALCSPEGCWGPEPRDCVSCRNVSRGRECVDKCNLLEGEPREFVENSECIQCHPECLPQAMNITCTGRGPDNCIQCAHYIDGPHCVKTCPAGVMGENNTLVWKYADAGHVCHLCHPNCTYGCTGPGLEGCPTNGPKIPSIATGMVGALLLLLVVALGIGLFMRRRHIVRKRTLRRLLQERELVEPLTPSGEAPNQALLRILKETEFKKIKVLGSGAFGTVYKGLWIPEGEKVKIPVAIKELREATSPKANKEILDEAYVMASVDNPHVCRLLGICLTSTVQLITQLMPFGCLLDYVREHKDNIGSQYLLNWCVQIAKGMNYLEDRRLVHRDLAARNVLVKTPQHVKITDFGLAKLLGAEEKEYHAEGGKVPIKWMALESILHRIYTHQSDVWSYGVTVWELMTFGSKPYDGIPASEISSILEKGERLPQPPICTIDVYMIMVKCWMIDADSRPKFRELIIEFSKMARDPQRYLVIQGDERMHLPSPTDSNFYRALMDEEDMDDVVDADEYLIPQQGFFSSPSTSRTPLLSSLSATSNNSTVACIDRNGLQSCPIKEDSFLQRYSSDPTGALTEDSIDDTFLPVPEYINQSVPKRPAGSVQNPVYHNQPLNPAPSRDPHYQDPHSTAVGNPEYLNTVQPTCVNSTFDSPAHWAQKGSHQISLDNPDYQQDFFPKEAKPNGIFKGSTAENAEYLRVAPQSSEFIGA

SMILES: COc1cc2ncnc(Nc3ccc(F)c(Cl)c3)c2cc1OCCCN1CCOCC1 [GEFITINIB]
Drug uptake [1]: 2.4 µM
Drug uptake [2]: 271 µM

SMILES: CCOc1cc2ncnc(Nc3ccc(F)c(Cl)c3)c2cc1NC(=O)CO
pIC50 (NCI-H1975): < 5.00
Drug uptake [1]: 1.1 µM
inhibition [3]: 0%
T1/2 [4]: > 24 h
inhibition [5]: 90%
Drug uptake [2]: 132 µM
inhibition [6]: 77%
inhibition [7]: 0%
Ratio (A549): 120
pIC50 [8]: 7.57
pIC50 [9]: 9.47

Further lines, results first:

pIC50 (NCI-H1975): 5.47
Drug uptake [1]: < 0.05 µM
Activity [10]: 0.64 a.u.
inhibition [3]: 27%
T1/2 [4]: 23.3 h
inhibition [5]: 97%
Drug uptake [2]: 5.8 µM
inhibition [6]: 75%
inhibition [7]: 68%
pIC50 [8]: 7.47
pIC50 [9]: 9.28
SMILES: CCOc1cc2ncnc(Nc3ccc(F)c(Cl)c3)c2cc1NC(=O)COC(C)=O

pIC50 (NCI-H1975): 5.08
Activity [10]: 11 a.u.
inhibition [3]: 0.5%
T1/2 [4]: > 24 h
inhibition [5]: 88%
inhibition [6]: 89%
inhibition [7]: 43%
pIC50 [8]: 7.60
SMILES: CCOc1cc2ncnc(Nc3ccc(F)c(Cl)c3)c2cc1NC(=O)COC(=O)c1ccccc1

pIC50 (NCI-H1975): 5.21
Activity [10]: 5 a.u.
inhibition [3]: 20%
T1/2 [4]: > 24 h
inhibition [5]: 97%
inhibition [6]: 97%
inhibition [7]: 16%
pIC50 [8]: 7.36
SMILES: CCOc1cc2ncnc(Nc3ccc(F)c(Cl)c3)c2cc1NC(=O)COC(=O)c1c(C)cccc1C

— ChEMBL document CHEMBL4382245, “Balancing reactivity and antitumor activity: heteroarylthioacetamide derivatives as potent and time-dependent inhibitors of EGFR” (Eur J Med Chem, 2019)
